The nature of data set [1]: melting temperature; fluorescence melt of hairpins on a sequencing array, two-state fit, raised by 9.35 °C to match UV melts. The settings on record: sodium 0.088 M. The essentials: (§1)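 Melting temperature and folding enthalpy were obtained by bootstrapped two-state fitting. Fits used Cy3 fluorescence of library hairpins with annealed Cy3 and quencher oligos on a sequenced MiSeq flow cell, imaged in 50 mM Na-HEPES pH 8.0, 25 mM NaCl in 2.5 °C steps up to 60 °C and normalised to pre-quench Cy3 and control constructs. Four replicates were combined by inverse-variance weighting, and fitted temperatures were raised by 9.35 °C to match UV melts.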

Data set [2] can be described thus: folding enthalpy; higher = less favourable; fluorescence melt of hairpins on a sequencing array, two-state fit. The settings on record: sodium 0.088 M. In outline:
as §1

Drawing on the array DNA melting data of Ke et al. (doi:10.1101/2024.01.08.574731), this text covers Tm and folding enthalpy for 37 sequences.

As to GAAGACGAAAGTCCTTC ((((((....))).))), the Tm in data set [1] turned out to be 39.2 °C. For the same sequence, the folding enthalpy in data set [2] was -20.8 kcal/mol.

On to GCACACGGAAACATGTGC (((((.(....).))))), for which the Tm in data set [1] amounted to 47.4 °C. Moreover, in data set [2], the folding enthalpy was -35.2 kcal/mol.

On to GCGTCGGGAAACTGGCGC (((.(.(....).).))), for which, in data set [1], the Tm worked out at 53.2 °C. The folding enthalpy in data set [2] is -37.1 kcal/mol.

Turning to CGTACCGGAAACGGCACG (((.(((....))).))), the Tm in data set [1] stood at 50.2 °C. In data set [2], the folding enthalpy was -39.9 kcal/mol.

In the case of GGTCACGAAAGTGTAACC ((((((....)))..))), the Tm in data set [1] came out at 39.6 °C. Moreover, in data set [2], the folding enthalpy is -18.3 kcal/mol.

As to GCCGATCGAAAGATTGGC (((.(((....))).))), in data set [1], the Tm turned out to be 61.1 °C. Also, the folding enthalpy in data set [2] is -45.5 kcal/mol.

On to GAGGTGGGAAACCACCTC (((((((....))))))), for which, in data set [1], the Tm was 69.2 °C. Besides, the folding enthalpy in data set [2] is -31 kcal/mol.

On to GATCACAGGTGTGATC ((((((....)))))), for which the Tm in data set [1] stood at 59.9 °C. In addition, the folding enthalpy in data set [2] was -36.4 kcal/mol.

GAGCTACGAAAGTAACTC (((.(((....))).))): the Tm in data set [1] came out at 42.3 °C. Besides, the folding enthalpy in data set [2] is -25.5 kcal/mol.

Take GAGTCAGGAAACTGATTC ((.((((....)))).)): the Tm in data set [1] was determined as 39.8 °C. Further, the folding enthalpy in data set [2] is -27.1 kcal/mol.

On to GGAACAGGAAACCGTTCC (((((.(....).))))), for which, in data set [1], the Tm amounted to 45.5 °C. Besides, the folding enthalpy in data set [2] is -31.7 kcal/mol.

Regarding GGGGGGAAACCCCC (((((....))))), the Tm in data set [1] was found to be 65.9 °C. Also, the folding enthalpy in data set [2] was -21.5 kcal/mol.

On to GTGCTCGGAAACGGGCAC ((((.((....)).)))), for which the Tm in data set [1] turned out to be 61.4 °C. Also, in data set [2], the folding enthalpy was -47 kcal/mol.

As to GTTTGCGGAAACACAAAC (((((.(....).))))), the Tm in data set [1] is 42.1 °C. For the same sequence, in data set [2], the folding enthalpy is -34.2 kcal/mol.

On to GTAGCCGAAAGGCCTTAC ((((((....)))..))), for which, in data set [1], the Tm came to 33.5 °C. The folding enthalpy in data set [2] is -9.41 kcal/mol.

GCGGCCGAAAGGCGTCGC ((((((....)))..))): the Tm in data set [1] was 59.3 °C. Further, the folding enthalpy in data set [2] is -17.4 kcal/mol.

Turning to GATCTTGCGAAAGATC ((((((....)))))), the Tm in data set [1] came to 50.6 °C. Further, the folding enthalpy in data set [2] was -46.2 kcal/mol.

For GAACCCCGAAAGGGTTC (((.(((....)))))), the Tm in data set [1] turned out to be 58.9 °C. The folding enthalpy in data set [2] is -30.9 kcal/mol.

Turning to GGCGCACGAAAGTGGCC (((.(((....)))))), in data set [1], the Tm was found to be 59.9 °C. For the same sequence, in data set [2], the folding enthalpy was -18.3 kcal/mol.

In the case of GCGGGCGAAAGCCTTCGC ((((((....)))..))), the Tm in data set [1] amounted to 50.1 °C. For the same sequence, the folding enthalpy in data set [2] is -15.7 kcal/mol.

In the case of GATTTGGCGAAAGCCATC (((..(((....)))))), in data set [1], the Tm was found to be 26.1 °C. The folding enthalpy in data set [2] is -6.61 kcal/mol.

GCGCAAGGAAACTTGCAC (.(((((....))))).): the Tm in data set [1] came to 46.3 °C. The folding enthalpy in data set [2] is -13.4 kcal/mol.

For GGGGATGGAAACATCTCC ((.((((....)))).)), the Tm in data set [1] was found to be 50.3 °C. For the same sequence, the folding enthalpy in data set [2] was -32.1 kcal/mol.

In the case of CGGACTCGGAAACGACCG (((..(((....)))))), the Tm in data set [1] worked out at 32.9 °C. The folding enthalpy in data set [2] was -17.5 kcal/mol.

Regarding GCTTTCGAAAGAACAGC ((((((....))).))), the Tm in data set [1] worked out at 36.8 °C. The folding enthalpy in data set [2] was -23.7 kcal/mol.

On to GGTTCACGAAAGTGACC (((.(((....)))))), for which the Tm in data set [1] worked out at 59 °C. Moreover, in data set [2], the folding enthalpy is -15.5 kcal/mol.

For GAGTACGAAAGTATCCTC ((((((....)))..))), the Tm in data set [1] came to 25.4 °C. Further, the folding enthalpy in data set [2] was -17.6 kcal/mol.

For the sequence GCGTTCATACGC ((((....)))), the Tm in data set [1] was determined as 54.7 °C. Further, in data set [2], the folding enthalpy is -21.7 kcal/mol.

Turning to GGGGATGGAAACGTCCCC (((((.(....).))))), the Tm in data set [1] was found to be 56.1 °C. Also, the folding enthalpy in data set [2] was -48.9 kcal/mol.

GGGTCAGGAAACCGACCC (((((.(....).))))): the Tm in data set [1] was found to be 52.7 °C. The folding enthalpy in data set [2] is -37.3 kcal/mol.

Regarding GGAATGGGAAACCGTTTC (.((.((....)).)).), the Tm in data set [1] was 30.7 °C. For the same sequence, the folding enthalpy in data set [2] is -18 kcal/mol.

Regarding GATCTTGGTAAGATC ((((((...)))))), the Tm in data set [1] came out at 43.2 °C. The folding enthalpy in data set [2] was -29 kcal/mol.

As to GGTCCTCCGAAAGGAACC (((..(((....)))))), the Tm in data set [1] was determined as 32.9 °C. The folding enthalpy in data set [2] was -13 kcal/mol.

Regarding GATCCGATTGCGGATC ((((((....)))))), in data set [1], the Tm was determined as 56.1 °C. Besides, in data set [2], the folding enthalpy was -38.4 kcal/mol.

Take GCACGGCGAAAGCTGGGC ((.(.((....)).).)): the Tm in data set [1] is 67.5 °C. For the same sequence, the folding enthalpy in data set [2] is -31.5 kcal/mol.

For GATCAGGTCCTGATC ((((((...)))))), the Tm in data set [1] turned out to be 51.9 °C. Also, in data set [2], the folding enthalpy is -35.2 kcal/mol.

As for GTACCTGAAAAGGTAC ((((((....)))))), the Tm in data set [1] worked out at 60 °C. The folding enthalpy in data set [2] is -31.6 kcal/mol.
